Experimental data reported in ChEMBL document CHEMBL1140214, “Antitumor activity of new substituted 3-(5-imidazo[2,1-b]thiazolylmethylene)-2-indolinones and 3-(5-imidazo[2,1-b]thiadiazolylmethylene)-2-indolinones: selectivity against colon tumor cells and effect on cell cycle-related events” (2008).

Columns and labels:
Leukemia cell = assay: Antitumor activity against human Leukemia cells after 48 hrs by SRB assay; format: functional; conditions: for GI50 / TGI / LC50 (concentration killing 50% of cells): Homo sapiens, Leukemia cell, 48 h; for TGI: read-out: pTGI (converted)
Outline: (§1)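 NCI 60-cell panel two-stage screen: a single-dose pass at 10^-5 M, then five-dose testing for active compounds. Compounds were dissolved in DMSO and tested at five 10-fold dilutions, the highest 10^-4 M (10^-3 M in some cases). Results are given as the negative log molar concentration at three end points: pGI50, pTGI (total growth inhibition) and pLC50. Means are panel-subtype averages.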

NSCLC = assay: Antitumor activity against human NSCLC cells after 48 hrs by SRB assay; format: functional; conditions: for GI50 / LC50 / TGI: Homo sapiens, NSCLC, 48 h; for TGI: read-out: pTGI (converted); outline: as §1
[1] = Antitumor activity against human Colon cancer cells after 48 hrs by SRB assay; format: functional, Cancer cell lines; conditions: for GI50 / LC50 (50% lethal concentration) / TGI: Homo sapiens, Cancer cell lines, 48 h; for TGI: read-out: pTGI (converted); outline: as §1
[2] = Antitumor activity against human CNS cancer cells after 48 hrs by SRB assay; format: functional, Cancer cell lines; conditions: for TGI: read-out: pTGI (converted); outline: as §1
Melanoma cell = assay: Antitumor activity against human Melanoma cells after 48 hrs by SRB assay; format: functional; conditions: for CC50: read-out: pLC50 (the source's name) (converted); for TGI: read-out: pTGI (converted); outline: as §1
[3] = Antitumor activity against human ovarian cancer cells after 48 hrs by SRB assay; format: functional, Cancer cell lines; conditions: for GI50 / LC50 (concentration killing 50% of cells) / TGI: Homo sapiens, Cancer cell lines, 48 h; for TGI: read-out: pTGI (converted); outline: as §1
[4] = Antitumor activity against human renal cancer cells after 48 hrs by SRB assay; format: functional, Cancer cell lines; conditions: for GI50 / LC50 (concentration killing 50% of cells) / TGI: Homo sapiens, Cancer cell lines, 48 h; for TGI: read-out: pTGI (converted); outline: as §1
[5] = Antitumor activity against human prostate cancer cells after 48 hrs by SRB assay; format: functional, Cancer cell lines; conditions: for GI50 / TGI / LC50: Homo sapiens, Cancer cell lines, 48 h; for TGI: read-out: pTGI (converted); outline: as §1
[6] = Antitumor activity against human Breast cancer cells after 48 hrs by SRB assay; format: functional, Cancer cell lines; conditions: for GI50 / LC50 / TGI: Homo sapiens, Cancer cell lines, 48 h; for TGI: read-out: pTGI (converted); outline: as §1
[7] = Homo sapiens, Cancer cell lines, 48 h
[8] = Homo sapiens, Cancer cell lines, 48 h, read-out: pGI50 (converted)
[9] = Homo sapiens, Melanoma cell, 48 h, read-out: pGI50 (converted)
[10] = Homo sapiens, Melanoma cell, 48 h

Row | Structure (SMILES) | GI (Leukemia cell) [µM] | GI50 (Leukemia cell) [µM] | GI (NSCLC) [µM] | GI50 (NSCLC) [µM] | TGI (NSCLC) [µM] | GI [1] [µM] | GI50 [1] [µM] | GI50 [2] [µM] | GI50 [2, 8] [µM] | GI50 (Melanoma cell) [µM] | GI50 (Melanoma cell; [9]) [µM] | TGI (Melanoma cell; [10]) [µM] | GI [3] [µM] | GI50 [3] [µM] | GI [4] [µM] | GI50 [4] [µM] | GI [5] [µM] | GI50 [5] [µM] | GI [6] [µM] | GI50 [6] [µM] | further results
1 | Cc1ccc(-c2nc3sc(C)cn3c2/C=C2/C(=O)Nc3ccc(Cl)cc32)cc1 | 22.91 | 22.9 | 13.49 | 13.5 | 37.2 | 18.62 | 18.6 | 6.61 | 6.61 | 14.79 | 14.8 | 31.6 | 14.45 | 14.5 | 12.59 | 12.6 | 22.39 | 22.4 | 12.59 | 12.6 | TGI (Leukemia cell): 72.4 µM; LC50 (NSCLC): 69.2 µM; LC50 (50% lethal concentration) [1]: 79.4 µM; TGI [1]: 43.7 µM; LC50 [2, 7]: 55 µM; TGI [2, 7]: 20.4 µM; CC50 (Melanoma cell; [10]): 66.1 µM; LC50 (concentration killing 50% of cells) [3]: 74.1 µM; TGI [3]: 34.7 µM; LC50 (concentration killing 50% of cells) [4]: 64.6 µM; TGI [4]: 32.4 µM; TGI [5]: 55 µM; LC50 [6]: 75.9 µM; TGI [6]: 38.9 µM
2 | COc1ccc2c(c1)/C(=C\c1c(-c3ccc(C)cc3)nc3sc(C)cn13)C(=O)N2 | 4.07 | 4.07 | 14.45 | 14.5 | 77.6 | 12.88 | 12.9 | 14.45 | 14.5 | 16.22 | 16.2 | 55 | 18.2 | 18.2 | 13.18 | 13.2 | 4.68 | 4.68 | 12.88 | 12.9 | TGI (Leukemia cell): 51.3 µM; TGI [1]: 66.1 µM; TGI [3]: 97.7 µM; TGI [4]: 67.6 µM
3 | COc1ccc(OC)c(-c2nc3sccn3c2/C=C2/C(=O)N(C)c3ccccc32)c1 | 7.41 | 7.41 | 26.92 | 26.9 | 74.1 | 23.44 | 23.4 | 21.38 | 21.4 | 19.5 | 19.5 | 47.9 | 29.51 | 29.5 | 27.54 | 27.5 | 25.12 | 25.1 | 15.85 | 15.8 | LC50 (concentration killing 50% of cells) (Leukemia cell): 97.7 µM; TGI (Leukemia cell): 44.7 µM; LC50 (50% lethal concentration) [1]: 95.5 µM; TGI [1]: 67.6 µM; LC50 [2, 7]: 97.7 µM; TGI [2, 7]: 57.5 µM; CC50 (Melanoma cell; [10]): 87.1 µM; TGI [3]: 81.3 µM; TGI [4]: 72.4 µM; TGI [5]: 91.2 µM; TGI [6]: 53.7 µM
4 | Cc1nn2c(/C=C3/C(=O)Nc4ccccc43)c(-c3ccc(Cl)cc3)nc2s1 | 17.78 | 17.8 | 19.05 | 19.1 | 45.7 | 18.62 | 18.6 | 3.24 | 3.24 | 19.95 | 20 | 35.5 | 25.7 | 25.7 | 17.78 | 17.8 | 12.3 | 12.3 | 16.98 | 17 | TGI [1]: 44.7 µM; LC50 [2, 7]: 38.9 µM; TGI [2, 7]: 16.6 µM; CC50 (Melanoma cell; [10]): 47.9 µM; LC50 (concentration killing 50% of cells) [4]: 46.8 µM; TGI [4]: 33.1 µM; TGI [5]: 32.4 µM; TGI [6]: 42.7 µM
5 | Cc1cn2c(/C=C3/C(=O)Nc4ccc(O)cc43)c(-c3ccc(Cl)cc3)nc2s1 | 12.59 | 12.6 | 16.6 | 16.6 | 55 | 24.55 | 24.5 | 13.18 | 13.2 | 15.14 | 15.1 | 57.5 | 13.8 | 13.8 | 15.14 | 15.1 | 15.14 | 15.1 | 15.85 | 15.8 | LC50 (concentration killing 50% of cells) (Leukemia cell): 95.5 µM; TGI (Leukemia cell): 38.9 µM; LC50 (NSCLC): 91.2 µM; TGI [1]: 75.9 µM; LC50 [2, 7]: 81.3 µM; TGI [2, 7]: 35.5 µM; CC50 (Melanoma cell; [10]): 89.1 µM; LC50 (concentration killing 50% of cells) [3]: 89.1 µM; TGI [3]: 44.7 µM; LC50 (concentration killing 50% of cells) [4]: 87.1 µM; TGI [4]: 50.1 µM; LC50 [5]: 79.4 µM; TGI [5]: 50.1 µM; LC50 [6]: 95.5 µM; TGI [6]: 56.2 µM
6 | Cc1nn2c(/C=C3/C(=O)Nc4ccc(Cl)cc43)c(C)nc2s1 | 14.13 | 14.1 | 53.7 | 53.7 | 89.1 | 14.13 | 14.1 | 29.51 | 29.5 | 41.69 | 41.7 | 97.7 | 52.48 | 52.5 | 56.23 | 56.2 | 43.65 | 43.7 | 28.18 | 28.2 | TGI (Leukemia cell): 81.3 µM; TGI [2, 7]: 97.7 µM; TGI [6]: 83.2 µM
7 | Cc1cn2c(/C=C3/C(=O)N(C)c4ccc(Cl)cc43)c(C)nc2s1 | 1.45 | 1.45 | 7.94 | 7.94 | 41.7 | 2.69 | 2.69 | 3.16 | 3.16 | 5.5 | 5.5 | 63.1 | 3.8 | 3.8 | 6.03 | 6.03 | 1 | 1 | 6.76 | 6.76 | TGI (Leukemia cell): 11.7 µM; LC50 (50% lethal concentration) [1]: 83.2 µM; TGI [1]: 38 µM; LC50 [2, 7]: 79.4 µM; TGI [2, 7]: 28.8 µM; TGI [3]: 44.7 µM; TGI [4]: 61.7 µM; TGI [5]: 4.37 µM; TGI [6]: 33.1 µM
8 | COc1ccc2c(c1)/C(=C\c1c(-c3cc(OC)ccc3OC)nc3sc(C)cn13)C(=O)N2C | 15.85 | 15.8 | 28.84 | 28.8 | 89.1 | 33.11 | 33.1 | 23.99 | 24 | 25.12 | 25.1 | 56.2 | 25.7 | 25.7 | 30.9 | 30.9 | 30.9 | 30.9 | 28.84 | 28.8 | TGI (Leukemia cell): 63.1 µM; TGI [1]: 81.3 µM; TGI [2, 7]: 74.1 µM; TGI [3]: 91.2 µM; TGI [4]: 97.7 µM; TGI [5]: 97.7 µM; TGI [6]: 95.5 µM
9 | Cc1cn2c(/C=C3/C(=O)Nc4ccc(F)cc43)c(C)nc2s1 | 4.57 | 4.57 | 8.13 | 8.13 | 42.7 | 2.4 | 2.4 | 6.03 | 6.03 | 6.31 | 6.31 | 35.5 | 7.24 | 7.24 | 11.48 | 11.5 | 9.55 | 9.55 | 4.47 | 4.47 | TGI (Leukemia cell): 23.4 µM; TGI [1]: 40.7 µM; TGI [2, 7]: 33.1 µM; TGI [3]: 44.7 µM; TGI [4]: 40.7 µM; TGI [5]: 40.7 µM; TGI [6]: 23.4 µM
10 | Cc1cn2c(/C=C3/C(=O)Nc4ccccc43)c(-c3ccc(Cl)cc3)nc2s1 | 18.2 | 18.2 | 8.13 | 8.13 | 17.8 | 10.23 | 10.2 | 6.76 | 6.76 | 9.55 | 9.55 | 19.1 | 10 | 10 | 3.31 | 3.31 | 9.77 | 9.77 | 6.46 | 6.46 | TGI (Leukemia cell): 44.7 µM; LC50 (NSCLC): 38 µM; LC50 (50% lethal concentration) [1]: 38.9 µM; TGI [1]: 21.4 µM; LC50 [2, 7]: 30.2 µM; TGI [2, 7]: 15.1 µM; CC50 (Melanoma cell; [10]): 32.4 µM; LC50 (concentration killing 50% of cells) [3]: 39.8 µM; TGI [3]: 20.4 µM; LC50 (concentration killing 50% of cells) [4]: 33.1 µM; TGI [4]: 18.6 µM; LC50 [5]: 28.8 µM; TGI [5]: 17 µM; LC50 [6]: 35.5 µM; TGI [6]: 17.8 µM
11 | Cc1nn2c(/C=C3/C(=O)Nc4ccccc43)c(C)nc2s1 | 16.22 | 16.2 | 38.9 | 38.9 | – | 9.33 | 9.33 | 48.98 | 49 | 45.71 | 45.7 | – | 50.12 | 50.1 | 61.66 | 61.7 | 47.86 | 47.9 | 22.91 | 22.9 | –
